Reference: ChEMBL document CHEMBL1124149 (1988)
Values after ≈ are worked out from the molar mass of the structure shown.

Columns and labels:
Format in all cases: functional
Equid alphaherpesvirus 1 = assay: In vitro minimum inhibitory concentration to inhibit EHV-1-induced cytopathogenicity in PRK cells by 50%
Method in brief: (§1)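 Antiviral read-out was virus-induced cytopathogenicity in primary rabbit kidney (PRK) cell cultures. The value is the compound concentration needed to reduce cytopathogenicity by 50%.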

Human alphaherpesvirus 3 [1] = assay: In vitro minimum inhibitory concentration to inhibit thymidine deficient VZV (YSR)-induced cytopathogenicity in HEL cells by 50%
Human alphaherpesvirus 2 [2] = assay: In vitro minimum inhibitory concentration to inhibit HSV-2 (G)-induced cytopathogenicity in PRK cells by 50%; method in brief: as §1
[3] = tested on: Bovine alphaherpesvirus 1; assay: In vitro minimum inhibitory concentration to inhibit BHV-1-induced cytopathogenicity in PRK cells by 50%; method in brief: as §1
Cytomegalovirus [4] = assay: In vitro minimum inhibitory concentration to inhibit CMV (AD-169)-induced cytopathogenicity in HEL cells by 50%; conditions: Human betaherpesvirus 5
Human alphaherpesvirus 3 [5] = assay: In vitro minimum inhibitory concentration to inhibit VZV (YS)-induced cytopathogenicity in HEL cells by 50%
Human alphaherpesvirus 2 [6] = assay: In vitro minimum inhibitory concentration to inhibit HSV-2 (Lyons)-induced cytopathogenicity in PRK cells by 50%; method in brief: as §1
Suid alphaherpesvirus 1 = assay: In vitro minimum inhibitory concentration to inhibit SHV-1-induced cytopathogenicity in PRK cells by 50%; method in brief: as §1
Human alphaherpesvirus 1 [7] = assay: In vitro minimum inhibitory concentration to inhibit thymidine deficient HSV-1 (B2006)-induced cytopathogenicity in PRK cells by 50%; method in brief: as §1
Human alphaherpesvirus 1 [8] = assay: In vitro minimum inhibitory concentration to inhibit HSV-1 (McIntyre)-induced cytopathogenicity in PRK cells by 50%; method in brief: as §1
L1210 = assay: Antitumor activity against murine leukemia L1210 cells; conditions: Mus musculus; read-out: MIC
Method in brief: (§2)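 Tumor cell proliferation assay. Murine leukemia L1210 and murine mammary carcinoma FM3A cells were grown in culture with the compound. The value is the concentration inhibiting cell proliferation by 50%.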

Human alphaherpesvirus 2 [9] = assay: In vitro minimum inhibitory concentration to inhibit HSV-2 (196)-induced cytopathogenicity in PRK cells by 50%; method in brief: as §1
Human alphaherpesvirus 1 [10] = assay: In vitro minimum inhibitory concentration to inhibit HSV-1 (KOS)-induced cytopathogenicity in primary rabbit kidney cells by 50%; method in brief: as §1
Cytomegalovirus [11] = assay: In vitro minimum inhibitory concentration to inhibit CMV (Davis)-induced cytopathogenicity in HEL cells by 50%; conditions: Human betaherpesvirus 5
[12] = In vitro minimum inhibitory concentration to inhibit […] (incorporation of [methyl-3H]dThd) in PRK cells by 50%
Human alphaherpesvirus 1 [13] = assay: In vitro minimum inhibitory concentration to inhibit HSV-1 (F)-induced cytopathogenicity in primary rabbit kidney cells by 50%; method in brief: as §1
Human alphaherpesvirus 1 [14] = assay: In vitro minimum inhibitory concentration to inhibit thymidine deficient HSV-1 (VMV 1837)- induced cytopathogenicity in PRK cells by 50%; method in brief: as §1
Human alphaherpesvirus 3 [15] = assay: In vitro minimum inhibitory concentration to inhibit VZV (Oka)-induced cytopathogenicity in HEL cells by 50%
FM3A = assay: Antitumor activity against murine mammary carcinoma FM3A cells; conditions: Mus musculus; read-out: MIC; method in brief: as §2

Cn1c(N)nc2c(ncn2COCCO)c1=O
MIC (Equid alphaherpesvirus 1): 10 µg/mL (≈ 41.8 µM)
MIC (Human alphaherpesvirus 3 [1]): > 100 µg/mL
MIC (Human alphaherpesvirus 2 [2]): 1 µg/mL (≈ 4.18 µM)
MIC [3]: > 400 µg/mL
MIC (Cytomegalovirus [4]): > 100 µg/mL
MIC (Human alphaherpesvirus 3 [5]): 20 µg/mL (≈ 83.6 µM)
MIC (Human alphaherpesvirus 2 [6]): 2 µg/mL (≈ 8.36 µM)
MIC (Suid alphaherpesvirus 1): 70 µg/mL (≈ 293 µM)
MIC (Human alphaherpesvirus 1 [7]): 300 µg/mL (≈ 1250 µM)
MIC (Human alphaherpesvirus 1 [8]): 2 µg/mL (≈ 8.36 µM)
IC50 (L1210): > 100 µg/mL
MIC (Human alphaherpesvirus 2 [9]): 2 µg/mL (≈ 8.36 µM)
MIC (Human alphaherpesvirus 1 [10]): 1 µg/mL (≈ 4.18 µM)
MIC (Cytomegalovirus [11]): > 100 µg/mL
MIC ([12]; Oryctolagus cuniculus): > 400 µg/mL
MIC (Human alphaherpesvirus 1 [13]): 2 µg/mL (≈ 8.36 µM)
MIC (Human alphaherpesvirus 1 [14]): 300 µg/mL (≈ 1250 µM)
MIC (Human alphaherpesvirus 3 [15]): 20 µg/mL (≈ 83.6 µM)
IC50 (FM3A): > 100 µg/mL

Cc1cn2c([O-])c3c(nc2n1)[n+](COCCO)cn3C
MIC (Equid alphaherpesvirus 1): > 400 µg/mL
MIC (Human alphaherpesvirus 3 [1]): > 100 µg/mL
MIC (Human alphaherpesvirus 2 [2]): 70 µg/mL (≈ 252 µM)
MIC [3]: > 400 µg/mL
MIC (Cytomegalovirus [4]): > 100 µg/mL
MIC (Human alphaherpesvirus 3 [5]): > 100 µg/mL
MIC (Human alphaherpesvirus 2 [6]): 70 µg/mL (≈ 252 µM)
MIC (Suid alphaherpesvirus 1): > 400 µg/mL
MIC (Human alphaherpesvirus 1 [7]): > 400 µg/mL
MIC (Human alphaherpesvirus 1 [8]): 70 µg/mL (≈ 252 µM)
IC50 (L1210): > 100 µg/mL
MIC (Human alphaherpesvirus 2 [9]): 70 µg/mL (≈ 252 µM)
MIC (Human alphaherpesvirus 1 [10]): 70 µg/mL (≈ 252 µM)
MIC (Cytomegalovirus [11]): > 100 µg/mL
MIC ([12]; Oryctolagus cuniculus): > 400 µg/mL
MIC (Human alphaherpesvirus 1 [13]): 70 µg/mL (≈ 252 µM)
MIC (Human alphaherpesvirus 1 [14]): > 400 µg/mL
MIC (Human alphaherpesvirus 3 [15]): > 100 µg/mL
IC50 (FM3A): > 100 µg/mL

Cc1cn2c(O)c3ncn(COCCO)c3nc2n1
MIC (Equid alphaherpesvirus 1): 20 µg/mL (≈ 76 µM)
MIC (Human alphaherpesvirus 3 [1]): > 100 µg/mL
MIC (Human alphaherpesvirus 2 [2]): 0.7 µg/mL (≈ 2.66 µM)
MIC [3]: > 400 µg/mL
MIC (Cytomegalovirus [4]): > 100 µg/mL
MIC (Human alphaherpesvirus 3 [5]): 20 µg/mL (≈ 76 µM)
MIC (Human alphaherpesvirus 2 [6]): 2 µg/mL (≈ 7.6 µM)
MIC (Suid alphaherpesvirus 1): > 400 µg/mL
MIC (Human alphaherpesvirus 1 [7]): 400 µg/mL (≈ 1520 µM)
MIC (Human alphaherpesvirus 1 [8]): 2 µg/mL (≈ 7.6 µM)
IC50 (L1210): > 100 µg/mL
MIC (Human alphaherpesvirus 2 [9]): 0.7 µg/mL (≈ 2.66 µM)
MIC (Human alphaherpesvirus 1 [10]): 2 µg/mL (≈ 7.6 µM)
MIC (Cytomegalovirus [11]): > 100 µg/mL
MIC ([12]; Oryctolagus cuniculus): 257 µg/mL (≈ 976 µM)
MIC (Human alphaherpesvirus 1 [13]): 2 µg/mL (≈ 7.6 µM)
MIC (Human alphaherpesvirus 1 [14]): 400 µg/mL (≈ 1520 µM)
MIC (Human alphaherpesvirus 3 [15]): 20 µg/mL (≈ 76 µM)
IC50 (FM3A): > 100 µg/mL

Cc1cn2c(=O)c3ncn(COCCO)c3nc2n1C
MIC (Equid alphaherpesvirus 1): > 400 µg/mL
MIC (Human alphaherpesvirus 3 [1]): > 100 µg/mL
MIC (Human alphaherpesvirus 2 [2]): > 400 µg/mL
MIC [3]: > 400 µg/mL
MIC (Cytomegalovirus [4]): > 100 µg/mL
MIC (Human alphaherpesvirus 3 [5]): > 100 µg/mL
MIC (Human alphaherpesvirus 2 [6]): > 400 µg/mL
MIC (Suid alphaherpesvirus 1): > 400 µg/mL
MIC (Human alphaherpesvirus 1 [7]): > 400 µg/mL
MIC (Human alphaherpesvirus 1 [8]): > 400 µg/mL
IC50 (L1210): > 100 µg/mL
MIC (Human alphaherpesvirus 2 [9]): > 400 µg/mL
MIC (Human alphaherpesvirus 1 [10]): > 400 µg/mL
MIC (Cytomegalovirus [11]): > 100 µg/mL
MIC ([12]; Oryctolagus cuniculus): > 4000 µg/mL
MIC (Human alphaherpesvirus 1 [13]): > 400 µg/mL
MIC (Human alphaherpesvirus 1 [14]): > 400 µg/mL
MIC (Human alphaherpesvirus 3 [15]): > 100 µg/mL
IC50 (FM3A): > 100 µg/mL

CNc1nc(O)c2ncn(COCCO)c2n1
MIC (Equid alphaherpesvirus 1): > 400 µg/mL
MIC (Human alphaherpesvirus 3 [1]): > 100 µg/mL
MIC (Human alphaherpesvirus 2 [2]): 300 µg/mL (≈ 1250 µM)
MIC [3]: > 400 µg/mL
MIC (Cytomegalovirus [4]): > 100 µg/mL
MIC (Human alphaherpesvirus 3 [5]): > 100 µg/mL
MIC (Human alphaherpesvirus 2 [6]): > 400 µg/mL
MIC (Suid alphaherpesvirus 1): > 400 µg/mL
MIC (Human alphaherpesvirus 1 [7]): > 400 µg/mL
MIC (Human alphaherpesvirus 1 [8]): > 400 µg/mL
IC50 (L1210): > 100 µg/mL
MIC (Human alphaherpesvirus 2 [9]): > 400 µg/mL
MIC (Human alphaherpesvirus 1 [10]): > 400 µg/mL
MIC (Cytomegalovirus [11]): > 100 µg/mL
MIC ([12]; Oryctolagus cuniculus): > 400 µg/mL
MIC (Human alphaherpesvirus 1 [13]): > 400 µg/mL
MIC (Human alphaherpesvirus 1 [14]): > 400 µg/mL
MIC (Human alphaherpesvirus 3 [15]): > 100 µg/mL
IC50 (FM3A): > 100 µg/mL

Cn1c[n+](COCCO)c2nc(N)nc([O-])c21.O=S(=O)(O)O
MIC (Equid alphaherpesvirus 1): > 400 µg/mL
MIC (Human alphaherpesvirus 3 [1]): > 100 µg/mL
MIC (Human alphaherpesvirus 2 [2]): 40 µg/mL
MIC [3]: > 400 µg/mL
MIC (Cytomegalovirus [4]): > 100 µg/mL
MIC (Human alphaherpesvirus 3 [5]): > 100 µg/mL
MIC (Human alphaherpesvirus 2 [6]): 100 µg/mL
MIC (Suid alphaherpesvirus 1): > 400 µg/mL
MIC (Human alphaherpesvirus 1 [7]): > 400 µg/mL
MIC (Human alphaherpesvirus 1 [8]): 70 µg/mL
IC50 (L1210): > 100 µg/mL
MIC (Human alphaherpesvirus 2 [9]): 100 µg/mL
MIC (Human alphaherpesvirus 1 [10]): 70 µg/mL
MIC (Cytomegalovirus [11]): > 100 µg/mL
MIC ([12]; Oryctolagus cuniculus): > 400 µg/mL
MIC (Human alphaherpesvirus 1 [13]): 70 µg/mL
MIC (Human alphaherpesvirus 1 [14]): > 400 µg/mL
MIC (Human alphaherpesvirus 3 [15]): > 100 µg/mL
IC50 (FM3A): > 100 µg/mL

Nc1nc2c(ncn2COCCO)c(=O)[nH]1 [ACYCLOVIR]
MIC (Equid alphaherpesvirus 1): 0.2 µg/mL (≈ 0.888 µM)
MIC (Human alphaherpesvirus 2 [2]): 0.07 µg/mL (≈ 0.311 µM)
MIC [3]: 7 µg/mL (≈ 31.1 µM)
MIC (Human alphaherpesvirus 2 [6]): 0.2 µg/mL (≈ 0.888 µM)
MIC (Suid alphaherpesvirus 1): 7 µg/mL (≈ 31.1 µM)
MIC (Human alphaherpesvirus 1 [7]): 20 µg/mL (≈ 88.8 µM)
MIC (Human alphaherpesvirus 1 [8]): 0.2 µg/mL (≈ 0.888 µM)
MIC (Human alphaherpesvirus 2 [9]): 0.07 µg/mL (≈ 0.311 µM)
MIC (Human alphaherpesvirus 1 [10]): 0.2 µg/mL (≈ 0.888 µM)
MIC (Cytomegalovirus [11]): 20 µg/mL (≈ 88.8 µM)
MIC [12]: 8 µg/mL (≈ 35.5 µM)
MIC (Human alphaherpesvirus 1 [13]): 0.1 µg/mL (≈ 0.444 µM)
MIC (Human alphaherpesvirus 1 [14]): 20 µg/mL (≈ 88.8 µM)
